Source: paper PMC6777341 (ACS chemical neuroscience, 2017)
Marks after values point to notes of the source that are not given here. One block for each compound: values may come before it.

Assays:
human NPFF1 receptor = human NPFF1 receptor (Homo sapiens, UniProt Q9GZQ6); test: NPFF1 calcium mobilization assay; format: cell-based; settings: for Ca^2+ NPFF1 Ke: Table 1
human NPFF2 receptor = human NPFF2 receptor (Homo sapiens, UniProt Q9Y5X5); test: NPFF2 calcium mobilization assay; format: cell-based; settings: for Ca^2+ NPFF2 Ke: Table 1
human NPFFR1 = human NPFFR1 (Homo sapiens, UniProt Q9GZQ6); test: Lance cAMP assay, NPFFR1-CHO cells; format: cell-based
human NPFFR2 = human NPFFR2 (Homo sapiens, UniProt Q9Y5X5); test: Lance cAMP assay, NPFFR2-CHO cells; format: cell-based
NPFF receptors = test: Curve-shift assays, type of antagonism; format: cell-based, human; settings: standard incubation; typical competitive profile with longer incubations
MDCK-MDR1 cells = test: Bidirectional MDCK-MDR1 permeability assay; format: in vitro ADME
Procedure, shortened: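 MDCK-MDR1 cells at passage 5 were grown 3 days on polycarbonate Transwell supports in DMEM/10% FBS, then rinsed and equilibrated 30 min at 37 °C in HBSS with 10 mM HEPES, 0.25% BSA, pH 7.4, and TEER was measured. Test compound at 10 μM was added apically (A-to-B) or basolaterally (B-to-A) at 37 °C with agitation.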

[1] = tested on: fentanyl-induced hyperalgesia; test: Fentanyl-induced hyperalgesia; format: in vivo, rat; settings: rats, i.p., day 1 after fentanyl, N=6
[2] = footnote c: pre-incubation 45 min or 1 hr
[3] = apparent Ke from right shift of NPFF curve, 15 min pretreatment

Chain of human NPFFR2 (Q9Y5X5 whole entry): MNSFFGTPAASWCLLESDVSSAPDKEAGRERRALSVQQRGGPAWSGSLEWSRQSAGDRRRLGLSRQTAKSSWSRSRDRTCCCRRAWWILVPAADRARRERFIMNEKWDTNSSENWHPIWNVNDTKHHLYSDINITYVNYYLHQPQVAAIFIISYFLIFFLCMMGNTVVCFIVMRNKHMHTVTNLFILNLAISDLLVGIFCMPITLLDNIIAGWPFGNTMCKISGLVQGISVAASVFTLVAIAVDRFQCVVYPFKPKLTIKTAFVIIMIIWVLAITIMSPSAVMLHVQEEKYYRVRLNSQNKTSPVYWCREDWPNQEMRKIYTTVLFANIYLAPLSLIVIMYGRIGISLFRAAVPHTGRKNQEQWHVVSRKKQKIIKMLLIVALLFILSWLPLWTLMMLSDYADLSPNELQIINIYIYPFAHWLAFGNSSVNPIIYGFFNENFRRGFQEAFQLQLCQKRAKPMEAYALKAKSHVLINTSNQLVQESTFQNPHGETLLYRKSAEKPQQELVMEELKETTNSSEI
Chain of human NPFF2 receptor (Q9Y5X5 whole entry): as above
Chain of human NPFF1 receptor (Q9GZQ6 whole entry): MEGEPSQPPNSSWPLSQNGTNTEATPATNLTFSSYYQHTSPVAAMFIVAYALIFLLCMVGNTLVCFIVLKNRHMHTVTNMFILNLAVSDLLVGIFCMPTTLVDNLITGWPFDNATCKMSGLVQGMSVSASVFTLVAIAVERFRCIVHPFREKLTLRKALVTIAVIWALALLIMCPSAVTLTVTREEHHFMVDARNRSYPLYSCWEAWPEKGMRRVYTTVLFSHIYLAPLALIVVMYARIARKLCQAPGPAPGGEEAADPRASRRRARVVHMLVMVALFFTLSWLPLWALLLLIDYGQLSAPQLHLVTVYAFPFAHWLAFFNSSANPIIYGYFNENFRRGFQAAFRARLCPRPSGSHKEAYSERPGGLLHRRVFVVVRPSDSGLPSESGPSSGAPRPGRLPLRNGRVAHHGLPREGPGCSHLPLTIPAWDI
Chain of human NPFFR1 (Q9GZQ6 whole entry): as above

Structure (SMILES): CCCCCCNC(=O)[C@@H]1C[C@H](NCc2ccc(OC)cc2)CN1Cc1ccccc1Cl [Compound 18, (2S,4S)-1-[(2-Chlorophenyl)methyl]-4-{[(4-methoxyphenyl)methyl]amino}-N-hexylpyrrolidine-2-carboxamide]
- Kb (human NPFFR1): 1980 ± 280 nM
- Kb (human NPFFR2): 2480 ± 270 nM

Structure (SMILES): CNC(=O)[C@@H]1C[C@H](NCc2ccc(OC)cc2)CN1Cc1ccccc1Cl [Compound 10, (2S,4S)-1-[(2-Chlorophenyl)methyl]-4-{[(4-methoxyphenyl)methyl]amino}-N-methylpyrrolidine-2-carboxamide]
- NPFF1 antagonist activity (in words) (human NPFF1 receptor; calcium mobilization assay): inactive
- NPFF2 antagonist activity (in words) (human NPFF2 receptor; calcium mobilization assay): inactive

Structure (SMILES): COc1ccc(CN[C@H]2C[C@@H](C(=O)NCCc3ccc(C(C)(C)C)cc3)N(Cc3ccccc3Cl)C2)cc1 [Compound 31, (2S,4S)-N-[2-(4-tert-Butylphenyl)ethyl]-1-[(2-chlorophenyl)methyl]-4-{[(4-methoxyphenyl)methyl]amino}pyrrolidine-2-carboxamide]
- Kb (human NPFF2 receptor): 2420 ± 260 nM

Structure (SMILES): COc1ccc(CN[C@H]2C[C@@H](C(=O)NCc3ccccc3)N(Cc3ccccc3Cl)C2)cc1 [Compound 23, (2S,4S)-N-Benzyl-1-[(2-chlorophenyl)methyl]-4-{[(4-methoxyphenyl)methyl]amino} pyrrolidine-2-carboxamide]
- Ca^2+ NPFF1 Ke (human NPFF1 receptor; [2]): 0.78 ± 0.08^c μM
- NPFF1 Ke (human NPFF1 receptor; calcium mobilization assay): 0.78 µM
- Ca^2+ NPFF2 Ke (human NPFF2 receptor; [2]): 2.01 ± 0.44^c μM
- cAMP NPFF1 Ke (human NPFFR1; Table 1): 1.72 ± 0.32 µM
- cAMP NPFF2 Ke (human NPFFR2; Table 1): 3.90 ± 1.1 µM
- type of antagonism in curve-shift assays (NPFF receptors): insurmountable antagonism

Structure (SMILES): CCC(C)NC(=O)[C@@H]1C[C@H](NCc2ccc(OC)cc2)CN1Cc1ccccc1Cl (stereo partly drawn) [Compound 14, (2S,4S)-N-(Butan-2-yl)-1-[(2-chlorophenyl)methyl]-4-{[(4-methoxyphenyl)methyl]amino} pyrrolidine-2-carboxamide]
- Ca^2+ NPFF1 Ke (human NPFF1 receptor; [3]): 1.50 ± 0.06 µM
- Ca^2+ NPFF2 Ke (human NPFF2 receptor; [3]): 3.68 ± 0.35^b μM

Structure (SMILES): COc1ccc(CN[C@H]2C[C@@H](C(=O)NCCc3ccc(OC)c(OC)c3)N(Cc3ccccc3Cl)C2)cc1 [Compound 27, (2S,4S)-1-[(2-Chlorophenyl)methyl]-N-[2-(3,4-dimethoxyphenyl)ethyl]-4-{[(4-methoxyphenyl)methyl]amino}pyrrolidine-2-carboxamide]
- Kb (human NPFFR1): 1520 ± 110 nM
- Kb (human NPFFR2): > 10000 nM

Structure (SMILES): COc1ccc(CN[C@H]2C[C@@H](C(=O)NCCc3ccc(N(C)C)cc3)N(Cc3ccccc3Cl)C2)cc1 [Compound 28, (2S,4S)-1-[(2-Chlorophenyl)methyl]-N-{2-[4-(dimethylamino)phenyl]ethyl}-4-{[(4-methoxyphenyl)methyl]amino}pyrrolidine-2-carboxamide]
- Kb (human NPFF2 receptor): 2080 ± 380 nM

Structure (SMILES): COc1ccc(CN[C@H]2C[C@@H](C(=O)NC(C)(C)C)N(Cc3ccccc3Cl)C2)cc1 [Compound 15, (2S,4S)-N-tert-Butyl-1-[(2-chlorophenyl)methyl]-4-{[(4-methoxyphenyl)methyl]amino} pyrrolidine-2-carboxamide]
- Ca^2+ NPFF1 Ke (human NPFF1 receptor; [3]): 1.88 ± 0.21 µM
- Ca^2+ NPFF2 Ke (human NPFF2 receptor; [2]): 1.26 ± 0.8^c μM

Structure (SMILES): COc1ccc(CN[C@H]2C[C@@H](C(=O)NCCCc3ccccc3)N(Cc3ccccc3Cl)C2)cc1 [Compound 25, (2S,4S)-1-[(2-Chlorophenyl)methyl]-4-{[(4-methoxyphenyl)methyl]amino}-N-(3-phenylpropyl)pyrrolidine-2-carboxamide]
- IC50 (human NPFF1 receptor): > 10000 nM
- NPFF1 antagonist activity (in words) (human NPFF1 receptor; calcium mobilization assay): completely abolished the activity

Structure (SMILES): CCNC(=O)[C@@H]1C[C@H](NCc2ccc(OC)cc2)CN1Cc1ccccc1Cl [Compound 11, (2S,4S)-1-[(2-Chlorophenyl)methyl]-N-ethyl-4-{[(4-methoxyphenyl)methyl]amino} pyrrolidine-2-carboxamide]
- Ca^2+ NPFF1 Ke (human NPFF1 receptor; [3]): >10^b μM
- NPFF1 Ke (human NPFF1 receptor; calcium mobilization assay): > 10 µM
- NPFF1 antagonist activity (in words) (human NPFF1 receptor; calcium mobilization assay): inactive
- Ca^2+ NPFF2 Ke (human NPFF2 receptor; [3]): >10^b μM
- NPFF2 antagonist activity (in words) (human NPFF2 receptor; calcium mobilization assay): inactive

Structure (SMILES): CCCCCNC(=O)[C@@H]1C[C@H](NCc2ccc(OC)cc2)CN1Cc1ccccc1Cl [Compound 16, (2S,4S)-1-[(2-Chlorophenyl)methyl]-4-{[(4-methoxyphenyl)methyl]amino}-N-pentylpyrrolidine-2-carboxamide]
- Hill slope of NPFF + compound curve (human NPFF1 receptor; calcium mobilization assay, NPFF1 cells): 1.7
- Hill slope of NPFF + compound curve (human NPFF2 receptor; calcium mobilization assay, FF2 cells): 1.1
- Kb (human NPFFR1): 360 ± 80 nM
- Hill slope of NPFF + compound curve (human NPFFR1; cAMP assay, NPFF1 cells): 1.3
- Hill slope of NPFF + compound curve (human NPFFR2; cAMP assay, FF2 cells): 1.3
- rate B to A (MDCK-MDR1 cells; MDCK-MDR1): 6.7e-06 cm/s
- rate apical (A) to basolateral (B) (MDCK-MDR1 cells; MDCK-MDR1): 7.6e-06 cm/s
- Pgp substrate status (MDCK-MDR1 cells; as indicated by the efflux ratio): not Pgp substrates
- doses significantly different from vehicle (Bonferroni post hoc) [1]: significant differences at 10 and 32 mg/kg

Structure (SMILES): CCCCCCCCCCNC(=O)[C@@H]1C[C@H](NCc2ccc(OC)cc2)CN1Cc1ccccc1Cl [Compound 19, (2S,4S)-1-[(2-Chlorophenyl)methyl]-N-decyl-4-{[(4-methoxyphenyl)methyl]amino} pyrrolidine-2-carboxamide]
- Ca^2+ NPFF1 Ke (human NPFF1 receptor; [2]): >10^b,c μM
- NPFF1 antagonist activity (in words) (human NPFF1 receptor; calcium mobilization assay): completely abolished

Structure (SMILES): CCN(CC)C(=O)[C@@H]1C[C@H](NCc2ccc(OC)cc2)CN1Cc1ccccc1Cl [Compound 22, (2S,4S)-1-[(2-Chlorophenyl)methyl]-N,N-diethyl-4-{[(4-methoxyphenyl)methyl]amino} pyrrolidine-2-carboxamide]
- Ca^2+ NPFF1 Ke (human NPFF1 receptor; [3]): >10^b μM
- NPFF1 antagonist activity (in words) (human NPFF1 receptor; calcium mobilization assay): inactive
- NPFF2 antagonist activity (in words) (human NPFF2 receptor; calcium mobilization assay): inactive

Structure (SMILES): CCCCNC(=O)[C@@H]1C[C@H](NCc2ccc(OC)cc2)CN1Cc1ccccc1Cl [Compound 13, (2S,4S)-N-Butyl-1-[(2-chlorophenyl)methyl]-4-{[(4-methoxyphenyl)methyl]amino} pyrrolidine-2-carboxamide]
- Ca^2+ NPFF1 Ke (human NPFF1 receptor; [3]): 1.24 ± 0.14 µM

Structure (SMILES): COc1ccc(CN[C@H]2C[C@@H](C(=O)NCCc3ccccc3)N(Cc3ccccc3Cl)C2)cc1 [Compound 24, (2S,4S)-1-[(2-Chlorophenyl)methyl]-4-{[(4-methoxyphenyl)methyl]amino}-N-(2-phenylethyl)pyrrolidine-2-carboxamide]
- Kb (human NPFF2 receptor): 2340 ± 310 nM

Other lines, results leading:

- Kb (human NPFF1 receptor): 990 ± 220 nM
- Kb (human NPFF2 receptor): 1830 ± 90 nM
- Kb (human NPFFR1): 1490 ± 100 nM
- Kb (human NPFFR2): 2530 ± 360 nM
- type of antagonism in curve-shift assays (NPFF receptors): insurmountable antagonism
Structure (SMILES): COc1ccc(CN[C@H]2C[C@@H](C(=O)NCCc3ccc(Cl)cc3)N(Cc3ccccc3Cl)C2)cc1 [Compound 32, (2S,4S)-N-[2-(4-Chlorophenyl)ethyl]-1-[(2-chlorophenyl)methyl]-4-{[(4-methoxyphenyl)methyl]amino}pyrrolidine-2-carboxamide]

- Kb (human NPFFR1): 1070 ± 270 nM
- Kb (human NPFFR2): > 10000 nM
Structure (SMILES): CSc1ccc(CN[C@H]2C[C@@H](C(=O)NCCc3ccc(F)c(F)c3)N(Cc3ccccc3Cl)C2)cc1 [Compound 47, (2S,4S)-1-[(2-Chlorophenyl)methyl]-N-[2-(3,4-difluorophenyl)ethyl]-4-{[(4-(methylthio)phenyl)methyl]amino}pyrrolidine-2-carboxamide]

- type of antagonism in curve-shift assays (NPFF receptors): insurmountable antagonism
Structure (SMILES): COc1ccc(CN[C@H]2C[C@@H](C(=O)N3CCN(c4ccccc4)CC3)N(Cc3ccccc3Cl)C2)cc1 [Compound 42, (3S,5S)-1-[(2-Chlorophenyl)methyl]-N-[(4-methoxyphenyl)methyl]-5-(4-phenylpiperazine-1-carbonyl)pyrrolidin-3-amine]

- Kb (human NPFFR1): 1300 ± 140 nM
- Kb (human NPFFR2): > 10000 nM
Structure (SMILES): CSc1ccc(CN[C@H]2C[C@@H](C(=O)NCCc3ccccc3)N(Cc3ccccc3Cl)C2)cc1 [Compound 44, (2S,4S)-1-[(2-Chlorophenyl)methyl]-4-{[(4-(methylthio)phenyl)methyl]amino}-N-(2-phenylethyl)pyrrolidine-2-carboxamide]

- Kb (human NPFFR1): 1070 ± 200 nM
- Kb (human NPFFR2): 2740 ± 210 nM
Structure (SMILES): CCCCCNC(=O)[C@@H]1C[C@H](NCc2ccc(SC)cc2)CN1Cc1ccccc1Cl [Compound 43, (2S,4S)-1-[(2-Chlorophenyl)methyl]-4-{[(4-(methylthio)phenyl)methyl]amino}-N-pentylpyrrolidine-2-carboxamide]

- Kb (human NPFFR1): 2310 ± 420 nM
- Kb (human NPFFR2): > 10000 nM
- type of antagonism in curve-shift assays (NPFF receptors): insurmountable antagonism
Structure (SMILES): CCCN(CCC)C(=O)[C@@H]1C[C@H](NCc2ccc(OC)cc2)CN1Cc1ccccc1Cl [Compound 41, (2S,4S)-1-[(2-Chlorophenyl)methyl]-4-{[(4-methoxyphenyl)methyl]amino}-N,N-dipropylpyrrolidine-2-carboxamide]

- Ca^2+ NPFF1 Ke (human NPFF1 receptor; [3]): 2.90 ± 0.15 µM
- NPFF1 Ke (human NPFF1 receptor; calcium mobilization assay): 2.90 µM
- Ca^2+ NPFF2 Ke (human NPFF2 receptor; [3]): 4.93 ± 0.02^b μM
Structure (SMILES): CCN(CC)C(=O)[C@@H]1C[C@H](NCc2ccc(OC)cc2)CN1Cc1ccccc1Cl [Compound 40, (2S,4S)-1-[(2-Chlorophenyl)methyl]-N,N-diethyl-4-{[(4-methoxyphenyl)methyl]amino} pyrrolidine-2-carboxamide]

- Kb (human NPFFR1): 1410 ± 180 nM
- Kb (human NPFFR2): > 10000 nM
Structure (SMILES): COc1ccc(CN[C@H]2C[C@@H](C(=O)NCCc3ccc(F)cc3)N(Cc3ccccc3Cl)C2)cc1 [Compound 35, (2S,4S)-1-[(2-Chlorophenyl)methyl]-N-[2-(4-fluorophenyl)ethyl]-4-{[(4-methoxyphenyl)methyl]amino}pyrrolidine-2-carboxamide]

- Kb (human NPFF2 receptor): 3490 ± 1400 nM
Structure (SMILES): COc1ccc(CN[C@H]2C[C@@H](C(=O)NCCc3ccc(F)c(F)c3)N(Cc3ccccc3Cl)C2)cc1 [Compound 34, (2S,4S)-1-[(2-Chlorophenyl)methyl]-N-[2-(3,4-difluorophenyl)ethyl]-4-{[(4-methoxyphenyl)methyl]amino}pyrrolidine-2-carboxamide]
